Source: PubChem BioAssay (several laboratories)
NS3 helicase inh – inhibitors of HCV NS3 helicase, primary screen, biochemical, Cy5 molecular beacon fluorescence; Hepatitis C virus NS3 helicase; NS3 helicase DNA unwinding; inhibition, % at 10.9 µM; hit rate 0.56% among 290,000; AID 1800, 2009;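 active = inhibition above the mean of all tested compounds plus 3 SD, set per campaign, cut at about 35% in these data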;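 also: 0% = DMSO wells and 100% = thioflavine S control wells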
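System: NS3 helicase fragment of HCV / Schedule: 1 h at 25 °C / Control set: DMSO alone as 0% and 110 µM thioflavine S as 100% / Reagent: Cy5/quencher beacon DNA duplex and ATP to start / Technique: Cy5 fluorescence / Replication: singlicate / Evaluation: % inhibition of end-to-start signal ratio versus controls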
ALR H2O2 inh – inhibitors of human ALR sulfhydryl oxidase, primary screen, biochemical, H2O2 detection, HRP-luminol luminescence, single point; hit rate 3.8% among 290,000; purified ALR, DTT oxidation; inhibition, % (no concentration beside the values);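 active = mean replicate inhibition above about 79%, with every replicate also reaching it, limit read from the data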
Target sequence (P55789 whole entry, looked up): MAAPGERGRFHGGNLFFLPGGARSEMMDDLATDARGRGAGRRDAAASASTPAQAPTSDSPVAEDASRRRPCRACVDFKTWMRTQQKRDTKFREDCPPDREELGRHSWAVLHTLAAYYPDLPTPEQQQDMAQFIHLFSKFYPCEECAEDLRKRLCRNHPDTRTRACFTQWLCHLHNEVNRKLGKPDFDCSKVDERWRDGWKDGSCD
EBNA-1 inh – EBNA-1 DNA-binding inhibitors, primary screen, biochemical, fluorescence polarization; inhibition, % at 14.8 µM; hit rate 0.34% among 300,000; in the data active = inhibition above about 28%
M18AAP inhibitor – PfM18AAP inhibitors, malaria aminopeptidase, primary screen, biochemical, QFRET, recombinant enzyme | M18 aspartyl aminopeptidase (Plasmodium falciparum 3D7) | H-Glu-NHMec fluorogenic cleavage | inhibition, % at 7.35 µM | hit rate 1.2% among 290,000;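 active = inhibition above the campaign mean inhibition over all tested compounds plus 3 SD, cut at about 28% in these data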;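 also: 0% = plate median of test compound wells and 100% = 2 mM ZnCl2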
core dimer inh – inhibitors of HCV core protein dimerization, primary screen, biochemical, TR-FRET, high-throughput. hit rate 0.33% among 300,000. TR-FRET GST/Flag-core106 dimerization, 1536-well. inhibition, % at 5 µM;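 active = inhibition above the mean of all tested compounds plus 3 SD, set per screening campaign, cut at about 45% in these data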
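Material: Tagged HCV core106 pair (GST and Flag) | Amount: GST-core106 13.5 nM, Flag-core106 17 nM | Medium: KF-containing HEPES buffer, pH 7.45, DTT, CHAPS, BSA | Reagent: Eu donor and XL665 acceptor anti-tag antibodies | Schedule: 4 h at 22.5 °C | Technique: Time-resolved FRET, ex 340 nm, em 617 and 671 nm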
ZTA counter – ZTA (EBV) inhibition in EBNA-1 counter-screen. hit rate 0.15% among 320,000. inhibition, % at 11 µM. ZTA-DNA binding, fluorescence polarization. P03206; in the data active = inhibition above about 33%
Target sequence (P03206 whole entry, looked up): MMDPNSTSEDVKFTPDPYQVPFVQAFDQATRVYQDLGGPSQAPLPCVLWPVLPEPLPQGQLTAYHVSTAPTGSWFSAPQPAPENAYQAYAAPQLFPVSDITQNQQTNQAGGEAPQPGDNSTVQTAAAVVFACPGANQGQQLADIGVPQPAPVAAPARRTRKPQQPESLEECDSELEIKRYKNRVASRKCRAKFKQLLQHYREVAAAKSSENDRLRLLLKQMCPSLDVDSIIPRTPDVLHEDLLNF
* marks the source's active call; other numbers are inactive results; . = no result given. This is a sample that favours compounds with a hit; in the whole collection about 5.2% have one here.

SMILES | NS3 helicase inh | ALR H2O2 inh | EBNA-1 inh | M18AAP inhibitor | core dimer inh | ZTA counter
O=C(Nc1ccc(Cl)cc1)C1CCCN(c2ncnc3c2nc2n3CCCCC2)C1 (stereo not drawn) | -22 | 7 | -12 | 5 | 0 | -9
COc1ccc(S(=O)(=O)Cc2ccc(C(=O)N3CCN(c4ccccc4)CC3)o2)cc1 | -5 | 89* | -1 | 7 | 1 | -2
COc1ccccc1NC(=O)c1sc2nc(C)cc(C)c2c1N | . | . | 12 | . | 3 | 5
C=CCn1c(SCC(=O)Nc2nc3ccccc3s2)nc(O)c(CC)c1=O | -3 | 99* | -1 | -1 | 2 | 9
CCOC(=O)c1sc(-c2ccc(Cl)cc2Cl)nc1O | 13 | 97* | 6 | -2 | 3 | 3
O=C(c1ccccc1)N1CCN(c2ccc(NCc3ccc4c(c3)OCO4)cc2)CC1 | 10 | 89* | 12 | -5 | 2 | 2
O=c1c(C(c2ccc(O)cc2)c2c(O)nc3n(c2=O)CCS3)c(O)nc2n1CCS2 | 6 | . | -1 | 1 | -4 | -1
NC(=O)c1ccccc1OCc1nnc(-c2ccccc2Br)o1 | 13 | . | -6 | 2 | 18 | -5
COc1ccc(S(N)(=O)=O)cc1C(=O)OCC(=O)N1CCCC(C)C1 (stereo not drawn) | . | -13 | . | . | . | .
CC(C)C(NC(=O)c1ccccc1NC(=O)c1ccccc1)C(=O)NCCCn1ccnc1 (stereo not drawn) | 3 | -2 | 2 | -7 | -3 | 2
CC(C)(C)NS(=O)(=O)c1ccc(NC(=O)C2CC(=O)N(CCc3ccc(F)cc3)C2)cc1 (stereo not drawn) | 7 | . | -17 | -12 | 3 | -5
O=C(CNC(=O)C12CC3CC(CC(C3)C1)C2)Nc1ncccc1O | . | -14 | . | . | . | 9
COc1cc(NC(=O)C(c2ccccc2)c2ccccc2)c(C(=O)O)cc1OC | 16 | 92* | 1 | -4 | 2 | 3
O=C(CSc1n[nH]c(-c2ccco2)n1)Nc1ccccc1Cl | 5 | 21 | -1 | 1 | 0 | -2
Cc1ccc(S(=O)(=O)Cc2cc(F)c([N+](=O)[O-])cc2[N+](=O)[O-])cc1 | 19 | -27 | -8 | 20 | -1 | 4
Cc1ccc(-n2c(SCC(=O)O)nc3sc4c(c3c2=O)CCCC4)cc1 | 16 | 3 | -23 | -5 | 8 | 2
COc1cc(Nc2c3ccccc3nc3ccccc23)cc(OC)c1OC | -10 | 94* | 9 | 2 | -7 | 21
O=C(CSc1nc(O)cc(=O)n1-c1ccc(Cl)c(Cl)c1)Nc1ccc(Cl)cc1Cl | -9 | 98* | 13 | -3 | 5 | -4
CCc1c(O)nc(SCc2nc3ccccc3c(=O)[nH]2)[nH]c1=O | 5 | 98* | 2 | -12 | -5 | 2
NNC(=O)c1cccc(COc2ccccc2Br)c1 | -3 | 98* | 5 | 3 | 2 | 6
COc1cc(/C=N/Nc2ccc(F)cc2F)cc(OC)c1O | 0 | 99* | -4 | 6 | -29 | 9
Cc1cc(NC(=O)CSCC(=O)N2CCN(c3cccc(C(F)(F)F)c3)CC2)no1 | . | -3 | 4 | . | -5 | -9
S=c1[nH]nc(COc2ccccc2)n1/N=C/c1ccccn1 | 0 | 11 | 1 | 20 | -5 | -15
O=C(O)c1ccc(N2C(=O)C3ON(c4ccccc4)C(c4ccccc4F)C3C2=O)cc1 (stereo not drawn) | 8 | 7 | 4 | -6 | -1 | 0
Nc1nc(-c2cccs2)c(CC(=O)O)s1 | 2 | 28 | -14 | 10 | 9 | -9
O=C(Oc1ccc(/C=N/NC(=O)c2ccccc2O)cc1)c1ccccc1 | 6 | -17 | 9 | -12 | 10 | -5
CN1CCN(CCCN2c3ccccc3Sc3ccc(S(=O)(=O)N(C)C)cc32)CC1 | . | 96* | 11 | . | -21 | 9
Cc1c(C(=O)N2CCN(c3ccc([N+](=O)[O-])cc3)CC2)sc2ncn(CC(=O)N3CCOCC3)c(=O)c12 | 12 | 33 | -1 | 5 | -14 | -8
O=c1nc2s/c(=C\c3ccc(-c4ccccc4[N+](=O)[O-])o3)c(=O)n2nc1-c1ccccc1 | 43* | . | . | 15 | . | .
CCN(C(=O)Cn1nc(C)c([N+](=O)[O-])c1C)c1c(N)n(Cc2ccccc2)c(=O)[nH]c1=O | . | 1 | -5 | . | -6 | 7
